The source made the active and inactive calls. No cut-off for these calls is given here.

Data set [1] concerns HT-29. In words: Induction of apoptosis in doxorubicin-resistant human HT29 cells assessed as activation of caspase 9 using LEHD-AMC substrate at 5 uM incubated for 24 hrs by fluorescence based assay. It counts as functional, cell-based. Summed up:
(§1)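 Cells 24 h in 5 µmol/L compound or fresh medium, lysed in HEPES/KOH buffer pH 7.5. 20 µg lysate incubated 1 h at 37°C with 20 µmol/L LEHD-AMC (caspase 9) or DEVD-AMC (caspase 3) in HEPES/CHAPS/sucrose/DTT buffer pH 7.5. Stopped with ice-cold 0.1% TCA; AMC fluorescence ex 380/em 460 nm, converted to nmol AMC/µg protein via AMC standards. Triplicate.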

The test system of data set [2] is HT-29. As to the kind of experiment: Induction of apoptosis in human HT29 cells assessed as activation of caspase 3 using DEVD-AMC substrate at 5 uM incubated for 24 hrs by fluorescence based assay. It counts as functional, cell-based. The gist of the method: as §1
Data set [3] has as its system HT-29. As to the kind of experiment: Induction of apoptosis in human HT29 cells assessed as activation of caspase 9 using LEHD-AMC substrate at 5 uM incubated for 24 hrs by fluorescence based assay. It counts as functional, cell-based. The gist of the method:
as §1

A short description of data set [4]: Prodrug release in doxorubicin-resistant human HT-29 cells assessed as increase in NO level by measuring nitrite release at 5 uM incubated for 24 hrs by spectrophotometric analysis. The class given is ADME, cell-based. The note with it: ht-29, 24 h. Summed up:
(§2)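 After 24 h culture with 5 µmol/L compound, medium mixed 1:1 with Griess reagent, 10 min 37°C in dark, absorbance 540 nm. Cell-free blank subtracted; nitrite expressed as nmol/mg cell protein. HT29/dx maintained in 200 nmol/L DOXO. Triplicate, mean ± SD (n = 3).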

In data set [5] the test system is HT-29. As to the kind of experiment: Induction of apoptosis in doxorubicin-resistant human HT29 cells assessed as activation of caspase 3 using DEVD-AMC substrate at 5 uM incubated for 24 hrs by fluorescence based assay. It counts as functional, cell-based. The gist of the method: as §1
Data set [6] can be described thus: Stability of the compound assessed as human serum esterase-mediated compound hydrolysis by measuring half life at 100 uM by RP-HPLC analysis. It counts as ADME, cell-free. The gist of the method: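 Compound from 10 mM DMSO stock added to human male AB serum preheated to 37 °C, 100 µM final, incubated at 37 ± 0.5 °C. Aliquots deproteinized with acetonitrile/0.1% HCOOH, centrifuged, filtered. Parent and degradation products quantified by RP-HPLC (234 and 480 nm) against 1–100 µM calibration. At least triplicate.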

Data set [7] can be described thus: Prodrug release in human HT-29 cells assessed as increase in NO level by measuring nitrite release at 5 uM incubated for 24 hrs by spectrophotometric analysis. It counts as ADME, cell-based. The note with it: ht-29, 24 h. The gist of the method:
as §2

Data set [8] can be described thus: Prodrug release in human HT-29 cells assessed as increase in NO level by measuring induction of P-glycoprotein nitration in plasma membrane at 5 uM incubated for 24 hrs by western blot analysis. The following applies: ht-29, 24 h. The class given is cell membranes, Cell membrane. The gist of the method:
(§3)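 Cells 24 h with 5 µmol/L compound. Plasma-membrane proteins isolated by surface biotinylation, 50 µg run on SDS-PAGE, probed for Pgp with pancadherin loading control; nitration detected by Western blot, peroxidase secondary and chemiluminescence. Representative of three experiments.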

Data set [9] can be described thus: Prodrug release in doxorubicin-resistant human HT-29 cells assessed as increase in NO level by measuring plasma membrane associated MRP1/BCRP nitration mediated drug uptake at 5 uM incubated for 24 hrs by spectrofluorometric analysis. It counts as ADME, cell membranes. The note with it: ht-29, 24 h. Summed up:
(§4)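 Cells 24 h with 5 µmol/L compound; DOXO in whole-cell lysates measured fluorimetrically (ex 475/em 553 nm), cell-free blank subtracted, converted to nmol DOXO/mg protein by calibration curve. Triplicate, mean ± SD.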

In data set [10] the test system is HT-29. As to the kind of experiment: Upregulation of iNOS protein expression in human HT-29 cells. The class given is functional, cell-based. The gist of the method: (§5)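 HT29 and HT29/dx cells incubated 24 h with compound or fresh medium; lysed in MLB buffer pH 7.5, sonicated, centrifuged 13,000 x g 10 min 4°C; iNOS detected in whole-cell lysate by Western blotting.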

The next data set deals with H9c2. In words: Cardiotoxicity against rat H9c2 cells assessed as LDH release at 5 uM incubated for 24 hrs. It counts as toxicity, cell-based. The note with it: h9c2, 24 h. The gist of the method: (§6)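 Extracellular medium spun 12,000 × g 5 min; cells detached, sonicated in 82.3 mmol/L triethanolamine phosphate-HCl pH 7.6. LDH activity read in medium and lysate at 340 nm over 6 min, as µmol NADH oxidized/min/dish; extracellular LDH given as % of total dish activity. Compounds from DMSO stock, 5 µM final, 1% DMSO; controls 1% DMSO. Triplicate, mean ± SD.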

For data set [11], the system named is HT-29. As to the kind of experiment: Upregulation of iNOS protein expression in doxorubicin-resistant human HT-29 cells. The class given is functional, cell-based. Summed up:
as §5

Data set [12] is described as follows: Prodrug release in doxorubicin-resistant human HT-29 cells assessed as increase in NO level by measuring mitochondria associated MRP1/BCRP nitration mediated drug uptake at 5 uM incubated for 24 hrs by spectrofluorometric analysis. The note with it: ht-29, 24 h. It counts as ADME. Summed up:
(§7)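 Cells 24 h with 5 µmol/L compound; mitochondrial fractions isolated (porin check by immunoblot), DOXO measured fluorimetrically (ex 475/em 553 nm) with blank subtraction and calibration curve; expressed as nmol DOXO/mg mitochondrial protein. Triplicate, mean ± SD.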

Data set [13] can be described thus: Prodrug release in human HT-29 cells assessed as increase in NO level by measuring mitochondria associated MRP1/BCRP nitration mediated drug uptake at 5 uM incubated for 24 hrs by spectrofluorometric analysis. It counts as ADME. The following applies: ht-29, 24 h. Summed up: as §7
Data set [14] in a line: Prodrug release in human HT-29 cells assessed as increase in NO level by measuring plasma membrane associated MRP1/BCRP nitration mediated drug uptake at 5 uM incubated for 24 hrs by spectrofluorometric analysis. The note with it: ht-29, 24 h. It counts as ADME, cell membranes. Summed up: as §4
The nature of data set [15]: Prodrug release in human HT-29 cells assessed as increase in NO level by measuring induction of P-glycoprotein nitration in mitochondria at 5 uM incubated for 24 hrs by western blot analysis. The note with it: ht-29, 24 h. The gist of the method:
(§8)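 Cells 24 h with 5 µmol/L compound. Mitochondrial extracts, 10 µg protein, run on SDS-PAGE and probed for Pgp, porin as loading control; nitration detected by Western blot with peroxidase secondary and chemiluminescence. Representative of three experiments.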

The nature of data set [16]: Prodrug release in doxrubicin-resistant human HT-29 cells assessed as increase in NO level by measuring induction of P-glycoprotein nitration in mitochondria at 5 uM incubated for 24 hrs by western blot analysis. The following applies: ht-29, 24 h. The gist of the method: as §8
Data set [17] is described as follows: Prodrug release in doxorubicin-resistant human HT-29 cells assessed as increase in NO level by measuring induction of P-glycoprotein nitration in plasma membrane at 5 uM incubated for 24 hrs by western blot analysis. The class given is cell membranes, Cell membrane. The following applies: ht-29, 24 h. The gist of the method:
as §3

Data set [18] relates to HT-29. In words: Cytotoxicity against doxorubicin-resistant human HT-29 cells assessed as LDH release at 5 uM incubated for 24 hrs. The class given is functional, cell-based. Summed up: as §6
In data set [19] the test system is HT-29. As to the kind of experiment: Cytotoxicity against human HT-29 cells assessed as LDH release at 5 uM incubated for 24 hrs. The class given is functional, cell-based. The gist of the method: as §6

Consider `COc1cccc2c1C(=O)c1c(O)c3c(c(O)c1C2=O)C[C@@](O)(C(=O)COC(=O)CCCC(CO[N+](=O)[O-])O[N+](=O)[O-])C[C@@H]3O[C@H]1C[C@H](N)[C@H](O)[C@H](C)O1.Cl` (stereo not given in full), for which the result in the data set on HT-29 [1], with HT-29 [2], in the data set with HT-29 [3] and in the data set on HT-29 [5] was inactive. For the same compound, the Drug metabolism result in [4] and in data set [7] was “Metabolite_Detected” in each case. The half-life at 100 µM in data set [6] is 6 h.

Take `COc1cccc2c1C(=O)c1c(O)c3c(c(O)c1C2=O)C[C@@](O)(C(=O)CO)C[C@@H]3O[C@H]1C[C@H](N)[C@H](O)[C@H](C)O1` [DOXORUBICIN]: the results for the Activity result (in data set [8]; in the data set on H9c2) were “Not Active” and “Toxic”, respectively. In addition, the Drug uptake result in data set [9] is “Not Active”; in data set [12], “Not Active”; in [13], “Active”; in data set [14], “Active”. In addition, the outcome with HT-29 [10] was Active. In the data set on HT-29 [11], the outcome was inactive. In addition, the Drug metabolism entry in data set [7] was “Metabolite_Detected”.

For `COc1cccc2c1C(=O)c1c(O)c3c(c(O)c1C2=O)C[C@@](O)(C(=O)COC(=O)c1ccc(C(=O)OCO/N=[N+](\[O-])N2CCCC2)cc1)C[C@@H]3O[C@H]1C[C@H](N)[C@H](O)[C@H](C)O1.Cl`, the Activity result in data set [9], in data set [15] and in data set [16] was “Not Active” each time. Besides, the outcome with HT-29 [1], in the data set with HT-29 [2], in the data set with HT-29 [3] and with HT-29 [5] was inactive. The Drug metabolism result in data set [4] and in data set [7] was “Metabolite_Detected” in each case. The half-life at 100 µM in [6] was 2.8 h. Besides, the Drug uptake entry in data set [14] was “Not Active”.

For `COc1cccc2c1C(=O)c1c(O)c3c(c(O)c1C2=O)C[C@@](O)(C(=O)COC(=O)CCCCCO[N+](=O)[O-])C[C@@H]3O[C@H]1C[C@H](N)[C@H](O)[C@H](C)O1.Cl`, the Drug uptake result in [9] and in [14] was “Active” throughout. Also, the Drug metabolism result in data set [4] and in data set [7] was “Metabolite_Detected” in each case. Moreover, in [6], the half-life at 100 µM was 4.9 h. Further, the Activity entry in data set [17] was “Not Active”.

`COc1cccc2c1C(=O)c1c(O)c3c(c(O)c1C2=O)C[C@@](O)(C(=O)COC(=O)c1ccc(OCC(CO[N+](=O)[O-])O[N+](=O)[O-])cc1)C[C@@H]3O[C@H]1C[C@H](N)[C@H](O)[C@H](C)O1.Cl` (stereo not given in full): the Activity entry in data set [8], in [15], in [16] and in [17] was “Not Active” in each case. In addition, the Drug uptake result in data set [9] and in data set [14] was “Active” throughout. In addition, the result in the data set on HT-29 [1], in the data set with HT-29 [2], in the data set on HT-29 [3] and in the data set on HT-29 [5] was inactive. For the same compound, the Drug metabolism entry in [4] and in [7] was “Metabolite_Detected” throughout. For the same compound, the half-life at 100 µM in data set [6] was 34.7 h.

With `COc1cccc2c1C(=O)c1c(O)c3c(c(O)c1C2=O)C[C@@](O)(C(=O)COC(=O)c1ccc(CC(CO[N+](=O)[O-])O[N+](=O)[O-])cc1)C[C@@H]3O[C@H]1C[C@H](N)[C@H](O)[C@H](C)O1` (stereo not given in full), the Activity result was “Not Active” in data set [8], “Non-Toxic” in the data set on H9c2 and “Not Active” in [17]. Further, the Drug uptake entry in data set [9], in data set [12], in [13] and in data set [14] was “Active” each time. Also, the result in the data set with HT-29 [1], with HT-29 [2], with HT-29 [18], in the data set on HT-29 [10], in the data set with HT-29 [3] and in the data set with HT-29 [11] was Active. Further, the outcome in the data set with HT-29 [5] and in the data set with HT-29 [19] was Active. Further, the Drug metabolism result in data set [4] and in data set [7] was “Metabolite_Detected” each time. For the same compound, in [6], the half-life at 100 µM is 16 h.

Take `COc1cccc2c1C(=O)c1c(O)c3c(c(O)c1C2=O)C[C@@](O)(C(=O)COC(=O)c1ccc(CCCO[N+](=O)[O-])cc1)C[C@@H]3O[C@H]1C[C@H](N)[C@H](O)[C@H](C)O1.Cl`: the Activity result in data set [8], in [15], in [16] and in [17] was “Not Active” in each case. The Drug uptake result in data set [9] and in data set [14] was “Active” in each case. The outcome with HT-29 [1], in the data set on HT-29 [2], in the data set with HT-29 [3] and in the data set with HT-29 [5] was inactive. Further, the Drug metabolism result in [4] and in [7] was “Metabolite_Detected” throughout. Further, the half-life at 100 µM in [6] is 24.6 h.

For `COc1cccc2c1C(=O)c1c(O)c3c(c(O)c1C2=O)C[C@@](O)(C(=O)COC(=O)c1ccc(OCCCO[N+](=O)[O-])cc1)C[C@@H]3O[C@H]1C[C@H](N)[C@H](O)[C@H](C)O1.Cl`, the Activity result in data set [8], in data set [15], in data set [16] and in [17] was “Not Active” in each case. The Drug uptake entry in data set [9] and in data set [14] was “Active” throughout. The outcome with HT-29 [1], in the data set with HT-29 [2], in the data set with HT-29 [3] and with HT-29 [5] was inactive. Further, the Drug metabolism entry in [4] and in data set [7] was “Metabolite_Detected” each time. Moreover, the half-life at 100 µM in data set [6] is 26.7 h.

(Values after ChEMBL document CHEMBL4715702, “Overcoming multidrug resistance by targeting mitochondria with NO-donating doxorubicins” (Bioorg Med Chem, 2016).)
